PREPL inhibitor = human PREPL enzyme inhibition; Q4J6C6; inhibition, % at 5.96 µM; hit rate 0.68% among 320,000; recombinant PREPL, fluorescence polarization activity-based probe
MEKK2wt PB1 HTS = raises or lowers MEK5 binding to wildtype human MEKK2 PB1 domain | Q9Y2U5 | bead flow cytometry, Alexa488-MEK5 binding to MEKK2 WT; actives lie on both sides | binding response (% of control), % at 10 µM | hit rate 1.1% among 290,000; in the data active = binding response below about 67% or above about 130%
MEKK3 PB1 HTS = modulators (inhibitors or enhancers) of MEK5 binding to human MEKK3 PB1 domain. Q99759. bead-based flow cytometry, Alexa488-MEK5 binding to MEKK3; actives lie on both sides; 0 = blocked by unlabeled MEK5, 100 = vehicle. binding response (% of control), % at 10 µM. hit rate 1.4% among 290,000. AID 1529;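 active = binding response more than 3 SD above or below the average of its plate-row segment, actives on both sides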;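 also: Alexa488 bead fluorescence after subtracting the streptavidin-only scavenger bead signal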
Target sequence (Q99759 whole entry, looked up, the tested form may be a part): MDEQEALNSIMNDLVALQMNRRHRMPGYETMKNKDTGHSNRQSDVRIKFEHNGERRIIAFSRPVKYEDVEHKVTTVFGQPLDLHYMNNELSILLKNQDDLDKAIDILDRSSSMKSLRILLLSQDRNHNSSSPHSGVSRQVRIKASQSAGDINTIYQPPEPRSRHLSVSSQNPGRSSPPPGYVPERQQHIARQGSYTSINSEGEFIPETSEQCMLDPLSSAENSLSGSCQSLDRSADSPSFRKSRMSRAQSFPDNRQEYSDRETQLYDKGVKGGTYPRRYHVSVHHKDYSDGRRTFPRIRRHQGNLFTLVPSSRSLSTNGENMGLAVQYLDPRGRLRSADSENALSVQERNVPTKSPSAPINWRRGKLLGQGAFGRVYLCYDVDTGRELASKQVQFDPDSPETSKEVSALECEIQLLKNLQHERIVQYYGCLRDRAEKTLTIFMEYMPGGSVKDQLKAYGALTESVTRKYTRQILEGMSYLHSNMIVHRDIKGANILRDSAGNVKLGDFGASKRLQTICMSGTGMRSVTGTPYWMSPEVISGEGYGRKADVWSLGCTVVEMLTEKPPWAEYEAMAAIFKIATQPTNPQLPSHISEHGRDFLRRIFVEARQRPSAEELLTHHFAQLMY
Apaf1 inhib = inhibitors of human Apaf-1 apoptosome. reconstituted apoptosome caspase-3 activity, DEVD-Rh110 fluorescence. AID 489030. hit rate 0.71% among 330,000. inhibition, % at 20 µM. O14727; active = inhibition of at least 40% at 20 µM
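Material: reconstituted apoptosome with Apaf-1, cytochrome c, caspase-9, procaspase-3, dATP. Technique: Rh110 fluorescence intensity. Buffer or medium: pH 7.5 Hepes buffer with CHAPS, BSA, DTT. Times: 30 min plus 50 min, RT.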
MEKK2mut PB1 HTS = signal of MEK5 binding to mutant human MEKK2 PB1 domain; bead flow cytometry, Alexa488-MEK5 binding to MEKK2 mutant; percent response, % at 10 µM; hit rate 0.35% among 290,000; AID 1530; in the data active = percent response above about 24%, passing the limit was not always enough
UBC13 inh = human UBC13 polyubiquitination inhibition | P61088 | UBC13 polyubiquitin chain formation, TR-FRET | inhibition, % at 20 µM | hit rate 0.47% among 330,000 | AID 485273; in the data active = inhibition above about 45%, passing the limit was not always enough
PREPL inh cf = confirmation of human PREPL enzyme inhibitors; hit rate 67% among 2,000; recombinant PREPL, fluorescence polarization activity probe; inhibition, % at 5.96 µM; shares compounds with PREPL inhibitor
Numbers stand for hits; - = inactive; . = not tested or not shown. Shown are actives, neighbours in structure and some others; about 3.1% of the full set was active somewhere. Rule as the data show it, unless noted: active = inhibition above about 43%; inactive = the rest.

SMILES	PREPL inhibitor	MEKK2wt PB1 HTS	MEKK3 PB1 HTS	Apaf1 inhib	MEKK2mut PB1 HTS	UBC13 inh	PREPL inh cf
O=C(O)[C@H]1CCCC[C@H]1C(=O)Nc1ccc(Nc2ccccc2)cc1	93	-	-	-	-	-	-
C[C@H](CO)N1C[C@H](C)[C@@H](CN(C)C(=O)Nc2ccc(C(F)(F)F)cc2)Oc2ccc(NS(=O)(=O)c3ccc(F)cc3)cc2C1=O	46	.	.	-	.	-	-
Cc1ccc(C2(C)NC(=O)N(CC(=O)N(c3ccccc3)C3CCS(=O)(=O)C3)C2=O)cc1 (centres undefined)	51	.	.	-	.	-	-
O=C(NCCCN1CCCC1=O)c1cc(-c2ccc3c(c2)OCO3)nc2ccccc12	-	-	-	-	-	-	.
CCCNC(=O)c1c(N)n(-c2ccc3c(c2)OCO3)c2nc3ccccc3nc12	-	-	-	-	-	-	.
Cc1cccc(OCC(=O)Nc2ccc(N3CCN(C(=O)c4ccco4)CC3)cc2)c1C	48	-	-	-	-	-	47
O=C(CN1C(=O)NC2(CCCCC2)C1=O)Oc1ccc2ccc(=O)oc2c1	-	.	.	-	.	-	.
COc1ccc2cc(C(=O)C3CCCN(C(=O)c4cccnc4)C3)ccc2c1 (centres undefined)	45	-	-	-	-	-	-
CCOc1ccc2nc(N3C(=O)C(O)=C(C(=O)c4ccco4)C3c3ccco3)sc2c1 (centres undefined)	-	.	.	-	.	-	.
N#Cc1c(N)nc2c3c(sc(=N)c2c1N)NC(=O)CC3c1ccccc1 (centres undefined)	50	-	-	-	-	-	-
Cc1ccccc1C(=O)OCC(=O)NCC1COc2ccccc2O1 (centres undefined)	.	.	.	-	.	-	.
O=C(c1ccc(-c2cccc(C(F)(F)F)c2)o1)N1CCN(c2ccccc2O)CC1	-	-	-	-	-	-	.
Cc1ccccc1C1CC(c2ccc(F)cc2)Nc2nc(N)nn21 (centres undefined)	44	-	-	-	-	-	-
CCOC(=O)N1CCC(NC(=O)C2CCN(C(=O)c3cc4oc(C)cc4n3Cc3c(F)cccc3Cl)CC2)CC1	55	-	-	-	-	-	52
CC1CC(C)CN(C(=O)c2ccc3c(c2NCCO)C(=O)c2ccccc2C3=O)C1 (centres undefined)	56	-	-	-	-	-	58
N#Cc1ncc(Cc2ccccc2)nc1C#N	52	-	-	-	-	-	-
COc1ccc(NC(=O)N(C)C[C@H]2Oc3ccc(NS(=O)(=O)c4ccc(F)cc4)cc3C(=O)N([C@H](C)CO)C[C@@H]2C)cc1	-	.	.	-	.	-	.
O=C(OCCN1CCN(C2=NS(=O)(=O)c3ccccc32)CC1)c1ccccc1F	-	-	-	-	-	-	.
Cc1ccc(S(=O)(=O)Nc2ccc3c(c2)C(=O)N([C@H](C)CO)C[C@H](C)[C@@H](CN(C)C(=O)Nc2ccc(C(F)(F)F)cc2)O3)cc1	45	.	.	-	.	-	-
CCOc1ccc(C(=O)NCC2CCN(CC3CCCCC3)CC2)cc1	.	-	-	-	-	-	.
O=C(Nc1ccc(NS(=O)(=O)c2ccc([N+](=O)[O-])cc2)cc1)c1ccco1	-	-	-	-	-	-	.
COc1ccc(C2CC(c3cccc(Cl)c3)n3nc(N)nc3N2)cc1 (centres undefined)	55	-	-	-	-	-	57
CC(=O)Nc1ccc(NC(=O)CSc2ccc(-c3ccc4c(c3)OCO4)nn2)cc1	-	-	-	-	-	-	.
C=CC[C@]12CCc3ccccc3C1N(c1ccc(C(=O)OCC)cc1)C2=O (some centres undefined)	-	.	.	-	.	-	.
Cc1noc(C)c1S(=O)(=O)N(C)C[C@H]1Oc2ccc(NS(=O)(=O)c3cn(C)cn3)cc2C(=O)N([C@H](C)CO)C[C@@H]1C	-	.	.	-	.	-	.
SMILES	PREPL inhibitor	MEKK2wt PB1 HTS	MEKK3 PB1 HTS	Apaf1 inhib	MEKK2mut PB1 HTS	UBC13 inh	PREPL inh cf
CCN(CC(=O)NC)S(=O)(=O)c1ccc(C)cc1	-	-	-	-	-	-	.
CN(CC(=O)Nc1ccc(Cl)c(C(F)(F)F)c1)C(=O)c1cccc2cccnc12	-	.	.	-	.	-	.
CC(C)(C)NC(=S)Nc1ccc(Nc2ccccc2)cc1	59	-	-	-	-	-	-
Cc1cc(C)c2nc(N3C(=O)C(O)=C(C(=O)c4ccco4)C3c3ccco3)sc2c1 (centres undefined)	44	-	-	-	-	-	53
CCO[C@H]1OC(C(N)=O)=C[C@@H](C(C)(C)C)[C@@H]1CCCO	-	-	-	-	-	-	.
O=C(NCc1ccc(F)cc1)c1cc(C(=O)C2CC2)c[nH]1	-	-	-	-	-	-	.
C[C@H](CO)N1C[C@H](C)[C@@H](CN(C)C(=O)Nc2ccc(C(F)(F)F)cc2)Oc2ccc(NS(=O)(=O)c3cn(C)cn3)cc2C1=O	47	.	.	-	.	-	-
COc1cccc(C(=O)N/N=c2\sc3ccccc3n2C)c1	-	-	-	-	-	-	.
NNC(=O)c1oc2nc(-c3cccs3)cc(-c3ccco3)c2c1N	62	-	-	-	-	-	65
COc1cccc(C(=O)OCC(=O)Nc2ccc(N3CCOCC3)cc2)c1	-	.	.	-	.	-	.
O=C(COc1ccccc1C(=O)N/N=C\c1ccc(O)c(O)c1)N/N=C/c1ccc(O)c(O)c1	83	.	.	-	.	-	-
COc1ccc(CCNC(=O)C2CCCN(S(=O)(=O)c3ccccc3)C2)cc1 (centres undefined)	-	-	-	-	-	-	.
NC(=O)c1ccc(-n2nnnc2SCC(=O)Nc2ccccc2)cc1	-	-	-	-	-	-	.
CCC(=O)N/N=C/c1ccc(-c2ccc([N+](=O)[O-])cc2)o1	-	-	-	-	-	-	.
O=C(Nc1ccccc1)C1=C[C@@H](c2coc3ccccc3c2=O)C[C@@H](OCc2ccc(CO)cc2)O1	49	-	-	-	-	-	48
c1ccc(CNc2nc(-c3ccccn3)nc3ccccc23)cc1	67	-	-	-	-	-	64
CCCN(CC(=O)Nc1ccccc1OC)C(=O)CCNC(=O)c1ccccc1OC	-	.	.	-	.	-	.
COc1ccc(NS(=O)(=O)c2ccc(NN=Cc3ccc(C(=O)O)cc3)c([N+](=O)[O-])c2)cc1	45	.	.	-	.	-	-
O=[N+]([O-])c1ccc2c(c1)C(N1CCOCC1)/C(=C/COc1ccc(F)cc1)O2 (centres undefined)	48	-	-	-	-	-	-
COc1ccc(CSc2ccc(-c3nc4ccccn4c3NCc3ccccc3)cc2OC)cc1	49	.	.	-	.	-	-
Cc1ccc(C2CC(c3ccco3)n3nc(N)nc3N2)cc1 (centres undefined)	-	-	-	-	-	-	.
CSc1ccccc1NC(=O)c1noc(C)c1[N+](=O)[O-]	-	-	-	-	-	-	.

Screens (PubChem)
